ChEMBL document CHEMBL1649302, “New small-molecule inhibitor class targeting human immunodeficiency virus type 1 virion maturation” (Antimicrob Agents Chemother, 2009)
Activity calls are given as the source filed them. The calls are words filed in the database; no cut-off is given here.

What was measured:
[1] = Therapeutic index, ratio of CC50 for human MT2 cells to EC50 for HIV1 3B infected in human MT2 cells; type: cell-based; conditions: read-out: TI
Outline: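 TI was the mean CC50 (XTT, uninfected MT-2) divided by the mean EC50, determined for each cell line in each experiment.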

[2] = system: Human immunodeficiency virus 1; experiment: Antiviral activity HIV1 92BR030 infected in human PBMC after 7 days by scintillation counting; type: functional, organism-based; conditions: Human immunodeficiency virus 1, 92BR030, 168 h
Outline: (§1)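 Fresh PBMCs from HIV/HBV-seronegative donors were PHA-stimulated (4 μg/ml, 48–72 h) and kept with IL-2 (20 U/ml), with at least two donors pooled. Cells were seeded at 5 × 10⁴/well and infected (final MOI ≅0.1) with nine compound concentrations in triplicate wells. After 7 days, reverse transcriptase activity was measured in cell-free supernatant.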

[3] = Therapeutic index, ratio of CC50 for human PBMC to EC50 for HIV1 93BR029 infected in human PBMC; conditions: read-out: TI
Outline: (§2)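 Frozen PHA-stimulated (1.5 μg/ml, 3 days) buffy-coat PBMCs pooled from three or four seronegative donors. Infected with a TCID50-based virus input per 10⁶ cells for 1 h at 37°C, then pelleted and resuspended in 10 ng/ml IL-2. Plated at 4 × 10⁵ cells/ml on compound dilutions for 7 days at 37°C. Supernatant RT measured by Quan-T-RT. TI is mean CC50 divided by mean EC50.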

[4] = Therapeutic index, ratio of CC50 for human PBMC to EC50 for HIV1 92US660 infected in human PBMC; conditions: read-out: TI
Outline: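 PHA-stimulated (4 μg/ml, 48 to 72 h) PBMCs pooled from at least two seronegative donors, kept with 20 U/ml IL-2, plated at 5 × 10⁴ cells/well. Infected with clinical isolate (final MOI ≅0.1) alongside nine compound concentrations in triplicate wells, 7 days. Supernatant reverse transcriptase activity measured. TI is mean PBMC CC50 divided by mean EC50.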

[5] = Therapeutic index, ratio of CC50 for human PBMC to EC50 for HIV1 98IN022 infected in human PBMC; conditions: read-out: TI; outline: as §2
[6] = system: Human immunodeficiency virus 1; experiment: Antiviral activity HIV1 96USHIPS7 infected in human PBMC after 7 days by scintillation counting; type: functional, organism-based; conditions: Human immunodeficiency virus 1, 96USHIPS7, 168 h; outline: as §1
[7] = system: Human immunodeficiency virus 1; experiment: Antiviral activity HIV1 92TH014 infected in human PBMC after 7 days by scintillation counting; type: functional, organism-based; conditions: Human immunodeficiency virus 1, 92TH014, 168 h; outline: as §1
[8] = Therapeutic index, ratio of CC50 for human PBMC to EC50 for HIV1 92HT596 infected in human PBMC; conditions: read-out: TI; outline: as §2
[9] = system: Human immunodeficiency virus 1; experiment: Antiviral activity HIV1 92HT599 infected in human PBMC after 7 days by scintillation counting; type: functional, organism-based; conditions: Human immunodeficiency virus 1, 92HT599, 168 h
Outline: (§3)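 PBMCs came from buffy coats pooled from 3–4 seronegative donors, were PHA-stimulated (1.5 μg/ml, 3 days) and frozen. Thawed cells were infected 1 h at 37°C with virus input set by TCID50, then pelleted and resuspended in IL-2 (10 ng/ml). They were plated at 4 × 10⁵ cells/ml onto compounds for 7 days at 37°C. Supernatant RT activity was measured by Quan-T-RT scintillation assay.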

[10] = system: Human immunodeficiency virus 1; experiment: Antiviral activity HIV1 91US056 infected in human PBMC after 7 days by scintillation counting; type: functional, organism-based; conditions: Human immunodeficiency virus 1, 91US056, 168 h; outline: as §1
[11] = system: Human immunodeficiency virus 1; experiment: Antiviral activity against HIV1 NL4-3 infected in human PM1 cells assessed as inhibition of viral p24 antigen production after 5 days; type: functional, organism-based; conditions: Human immunodeficiency virus 1, NL4-3, PM1, 120 h
Outline: (§4)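 PM1 cells (NL4-3, Ba-L) or MT-2 cells (92HT594, 92HT599) were infected at MOI 0.16 for 2 h and washed. They were plated at 1 × 10⁴ cells/well (2 × 10⁵/ml) onto half-log compound dilutions. Supernatant p24 was quantified by ELISA at day 5. EC50 was the concentration giving a 50% decrease versus infected, compound-free cells.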

[12] = Cytotoxicity against human MT2 cells after 6 days by XTT assay; type: cell-based
Outline: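 Uninfected cells were incubated with half-log compound dilutions for 6 days, then given XTT/PMS for 4 h and read at 450 nm. CC50 was the concentration reducing formazan to 50% of uninfected, compound-free cells. Values are means ± SD from 3–5 experiments or individual values.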

[13] = Cytotoxicity against human PM1 cells after 5 days by XTT assay; type: cell-based
Outline: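 CC50 in uninfected PM1 cells was measured by the XTT dye-reduction method: XTT/PMS for 4 h, absorbance at 450 nm, 50% of compound-free formazan.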

[14] = Therapeutic index, ratio of CC50 for human PM1 cells to EC50 for HIV1 NL4-3 infected in human PM1 cells; type: cell-based; conditions: read-out: TI
Outline: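 PM1 cells infected at MOI 0.16 for 2 h, washed, then seeded at 1 × 10⁴ cells/well on half-log compound dilutions. After 5 days, supernatant p24 antigen was quantified by ELISA kit. EC50 is the concentration halving p24 versus infected untreated cells. CC50 was measured in PM1 cells by XTT formazan at 450 nm. TI is CC50 divided by EC50.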

[15] = system: Human immunodeficiency virus 1; experiment: Antiviral activity against HIV1 NL4-3 infected in human HeLa cells assessed as decrease in single-cycle viral infection after 72 hrs by beta-galactosidase reporter gene assay; type: functional, organism-based; conditions: Human immunodeficiency virus 1, NL4-3, HeLa
Outline: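 HeLa CD4 LTR/beta-Gal cells (1 × 10⁴/well, DMEM + 10% FBS) were pre-dosed with half-log compound dilutions. They were infected at MOI 0.03 with single-cycle NL4-3 reporter virus made by cotransfecting HEK 293 cells with pNL4-3deltaEnv and an NL4-3 envelope vector. EC50 is from beta-gal reporter activity relative to infected untreated cells, across three experiments.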

[16] = system: Human immunodeficiency virus 1; experiment: Antiviral activity HIV1 3B infected in human PBMC after 7 days by scintillation counting; type: functional, organism-based; conditions: Human immunodeficiency virus 1, 3B, 168 h; outline: as §3
[17] = system: Human immunodeficiency virus 1; experiment: Antiviral activity HIV1 92BR004 infected in human PBMC after 7 days by scintillation counting; type: functional, organism-based; conditions: Human immunodeficiency virus 1, 92BR004, 168 h; outline: as §3
[18] = Therapeutic index, ratio of CC50 for human PBMC to EC50 for HIV1 92BR026 infected in human PBMC; conditions: read-out: TI
[19] = Therapeutic index, ratio of CC50 for human PBMC to EC50 for HIV1 CMU06 infected in human PBMC; conditions: read-out: TI; outline: as §2
[20] = system: Human immunodeficiency virus 1; experiment: Antiviral activity against HIV1 assessed as inhibition of virion maturation-associated CA/SP1 processing at 2 times EC90; type: functional, organism-based
[21] = system: Human immunodeficiency virus 1; experiment: Antiviral activity against HIV1 NL4-3 infected in HEK293 cells assessed as decrease in virus production at 2 times EC90 after 72 hrs by beta-galactosidase reporter gene assay; type: functional
[22] = system: Human immunodeficiency virus 1; experiment: Antiviral activity against HIV1 92HT594 infected in human MT2 cells assessed as inhibition of viral p24 antigen production after 5 days; type: functional, organism-based; conditions: Human immunodeficiency virus 1, 92HT594, MT2, 120 h; outline: as §4
[23] = system: Human immunodeficiency virus 1; experiment: Antiviral activity against HIV1 NL4-3 infected in HEK293 cells assessed as inhibition of viral p24 antigen production after 72 hrs

`CC(C)(C)c1ccc(C(Cn2cccc(C(F)(F)F)c2=O)NC2Cc3ccccc3C2)cc1` (stereo not drawn) gave a selectivity ratio [1] of 1120, an EC50 [2] of over 17000 nM and a selectivity ratio [3] of 30. It also gave a selectivity ratio [4] of 1, a selectivity ratio [5] of 13 and an EC50 [6] of over 17000 nM. The EC50 [7] was over 17000 nM, the selectivity ratio [8] was 53 and the EC50 [9] was 1400 nM. For the same molecule, the EC50 [10] was over 17000 nM, the EC50 [11] was 30 nM and the CC50 at 144 h [12] was 15000 nM. The CC50 at 120 h [13] was 19000 nM, the selectivity ratio [14] was 633 and the EC50 [15] was over 10000 nM. For the same molecule, the EC50 [16] was 320 nM, the EC50 [17] was 330 nM and the selectivity ratio [18] was under 1. For the same molecule, the selectivity ratio [19] was 14, the inhibition [20] was “Active” and the “inhibition (INH)” value [21] was 92%. For the same molecule, the EC50 [22] was 240 nM and the inhibition [23] was “inactive”.
